Source: PubChem BioAssay (The Scripps Research Institute Molecular Screening Center)
PME-1 primary – PME-1 (human) inhibition; Q9Y570; recombinant PME-1, FP-Rh probe fluorescence polarization; AID 2130; inhibition, % at 5.9 µM; 0.53% of 320,000 active;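 active = inhibition above the campaign mean of all compounds plus 3 SD, cut at about 26% in these data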;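 note: competitive labeling of PME-1 active site by serine hydrolase directed probe; 0% = PME-1 with DMSO and 100% = wells lacking PME-1 enzyme; inhibitors block probe labeling so polarization falls and inhibition rises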
Target sequence (Q9Y570 whole entry, looked up): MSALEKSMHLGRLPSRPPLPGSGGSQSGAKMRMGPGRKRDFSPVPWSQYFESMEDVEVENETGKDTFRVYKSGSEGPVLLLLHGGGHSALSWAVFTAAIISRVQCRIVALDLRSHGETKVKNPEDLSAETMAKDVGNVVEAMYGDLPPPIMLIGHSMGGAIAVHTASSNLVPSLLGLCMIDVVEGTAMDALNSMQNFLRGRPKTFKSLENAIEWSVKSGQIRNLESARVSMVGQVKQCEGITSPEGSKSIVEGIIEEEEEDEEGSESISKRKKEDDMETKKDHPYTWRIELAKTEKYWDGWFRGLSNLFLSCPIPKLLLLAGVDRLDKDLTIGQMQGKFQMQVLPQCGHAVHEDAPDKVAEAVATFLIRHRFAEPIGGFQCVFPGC
PAD4 inh – blocks human protein arginine deiminase 4; Q9UM07; recombinant PAD4, RCA probe fluorescence polarization; 0.41% of 330,000 active; inhibition, % at 6.36 µM;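 active = percent inhibition above a cutoff equal to the mean of all tested compounds plus 3 SD, cut at about 15% in these data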;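 note: 0% = PAD4 with RCA probe and DMSO and 100% = probe without PAD4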
LYPLA1 counter – LYPLA1 (human) inhibition in PME1 counter-screen. recombinant LYPLA1, FP-Rh probe fluorescence polarization. inhibition, % at 5.9 µM. 0.16% of 320,000 active. AID 2174;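 active = inhibition above the mean of all tested compounds plus 3 SD, set per campaign, cut at about 14% in these data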;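 note: inhibitors block serine hydrolase probe labeling of LYPLA1 so polarization falls; 0% = enzyme with DMSO and 100% = wells lacking LYPLA1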
LYPLA2 inh – LYPLA2 (human) inhibition in PME1 counter-screen. inhibition, % at 5.9 µM. recombinant LYPLA2, FP-Rh probe fluorescence polarization. 0.38% of 320,000 active;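 active = inhibition above the screen-wide mean plus 3 SD, limit set per campaign, cut at about 26% in these data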;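 note: 0% = LYPLA2 with DMSO and 100% = wells lacking LYPLA2 enzyme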
Target sequence (O95372 whole entry, looked up): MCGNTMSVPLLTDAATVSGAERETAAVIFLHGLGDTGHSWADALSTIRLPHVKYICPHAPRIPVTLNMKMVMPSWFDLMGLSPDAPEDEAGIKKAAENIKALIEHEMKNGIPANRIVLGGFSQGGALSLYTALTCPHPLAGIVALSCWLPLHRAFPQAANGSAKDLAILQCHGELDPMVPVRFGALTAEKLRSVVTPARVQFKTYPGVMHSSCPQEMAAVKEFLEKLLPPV
RBBP9 inhibitor – inhibitors of human serine hydrolase RBBP9; O75884; recombinant RBBP9, FP-Rh probe fluorescence polarization; inhibition, % at 7.94 µM; 0.2% of 220,000 active;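 active = inhibition above the campaign mean of all tested compounds plus 3 SD, cut at about 14% in these data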;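 note: plate controls were DMSO wells with RBBP9 for no effect and wells lacking RBBP9 protein for full effect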
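Measured by: FP readout at 525/598 nm; material: recombinant human RBBP9; also added: Serine-hydrolase probe FP-Rh, 375 nM pre-mixing; medium: Tris buffer pH 8.0, NaCl, Pluronic; replication: one well per compound; doses: one concentration, 7.94 µM nominal, 0.794% DMSO; timing: preincubation 30 min plus labeling 45 min at 25 °C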
Fam108B inh – counter-screen for RBBP9 inhibitors: inhibitors of mouse Fam108B. recombinant Fam108B, FP-Rh probe fluorescence polarization. inhibition, % at 9.51 µM. 0.33% of 300,000 active;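 active = inhibition above the screen mean inhibition plus 3 SD, computed separately per campaign, cut at about 18% in these data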;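 note: inhibitors lower polarization as less probe binds the enzyme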
RBBP9 inh conf – confirmation of human RBBP9 inhibitors; AID 1537; inhibition, % at 7.94 µM; shares compounds with RBBP9 inhibitor; recombinant RBBP9, FP-Rh probe fluorescence polarization; 36% of 410 active;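 active = inhibition above the hit cutoff derived for the primary screen, cut at about 15% in these data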;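 note: 0% = RBBP9 with DMSO and 100% = wells lacking RBBP9 protein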
Fam108b inh conf – Fam108b (mouse) hydrolase inhibition, confirmation assay; shares compounds with Fam108B inh; recombinant Fam108b, FP-Rh probe fluorescence polarization; inhibition, % at 9.51 µM; 44% of 930 active;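 active = inhibition above a limit from the primary screen, the mean over all compounds plus 3 SD, cut at about 19% in these data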;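 note: 0% = median of active Fam108b wells and 100% = catalytically dead S170A mutant; inhibitors free the probe so polarization falls as inhibition rises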
Fam108b ABPP HTS – mouse ABHD17B inhibition; shares compounds with Fam108B inh; recombinant Fam108b, gel-based ABPP, fluorophosphonate probe; inhibition, % at 20 µM; 44% of 260 active; in the data active = inhibition above about 40%
PAD4 FP conf – confirmation of human PAD4 inhibitors. shares compounds with PAD4 inh. recombinant PAD4, RCA probe fluorescence polarization. inhibition, % at 6.36 µM. 28% of 1,200 active;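 active = mean inhibition across replicates above the hit cutoff set by the earlier primary screen, cut at about 15% in these data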;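 note: inhibitors block active-site labeling by the probe so polarization falls; 0% = PAD4 with probe and DMSO and 100% = probe without PAD4 enzyme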
* = called active by the depositor; nt = no result shown; ! = repeats disagree. Hits are enriched below; roughly 1.3% of the tested compounds scored in any of these assays.

SMILES	PME-1 primary	PAD4 inh	LYPLA1 counter	LYPLA2 inh	RBBP9 inhibitor	Fam108B inh	others
CCOC(=O)C1(CCc2ccccc2)CCN(CC(O)CO)CC1 (stereo not drawn)	1.9	-4.4	5.3	4.8	nt	1.7
CC1CCCN(c2ccc(C(=O)N3CCC4(CC3)OCCO4)cc2[N+](=O)[O-])C1 (stereo not drawn)	-1.9	1.5	-3.0	-8.8	-9.2	6.0
CCC(C)n1c(O)c(C=NCc2cccnc2)c(=O)[nH]c1=S (stereo not drawn)	4.8	-2.3	-4.1	0.7	1.9	0.0
Nc1c(C(=O)NCc2ccco2)c2nc3ccccc3nc2n1Cc1ccccc1	6.3	-4.2	-3.3	-2.8	-5.6	-2.5
O=c1[nH]c(=S)[nH]c(O)c1N=Nc1ccc(S(=O)(=O)N2CCc3ccccc32)cc1	36.1*	-9.3	-0.7	-4.6	-8.6	10.0
COc1ccccc1N1C(=O)NC(=O)/C(=C/c2ccc([N+](=O)[O-])s2)C1=O	-1.3	-6.5	1.7	0.9	0.7	24.5*
Nc1c(C(=O)NCc2ccco2)c2nc3ccccc3nc2n1CCN1CCOCC1	27.9*	1.1	2.2	2.2	0.3	1.7
CC(C)C(=O)c1cn(Cc2ccccc2C#N)c2ccccc12	39.4*	-12.2	-0.3	-4.2	-6.1	-0.7
Cc1ccc(S(=O)(=O)N2CCCCC2)cc1NC(=O)CN1CC=C(c2ccccc2)CC1	74.7*	3.1	-0.6	-8.0	-1.8	-0.5
COC(=O)N(c1ccccc1)P(=O)(Oc1ccccc1)Oc1ccccc1	6.3	7.7	1.6	2.6	nt	1.0
CCC(C)n1c(O)c(C=NC(C)c2ccccc2)c(=O)[nH]c1=S (stereo not drawn)	2.6	0.4	-1.6	-5.1	16.1*	2.0	RBBP9 inh conf=2.4
CC(C)N1CCN(c2ccc(O)cc2)CC1	-9.0	-4.2	-0.6	-8.0	15.1*	-5.5	RBBP9 inh conf=-0.9
COC(=O)C1=C(c2ccc(OC)c(OC)c2)C[C@@H]2CC[C@H]1N2C(=O)NCC1CC1	0.3	-3.0	-3.8	-1.4	nt	nt
NP(=O)(OCC(F)(F)F)Oc1cccc2ccccc12 (stereo not drawn)	15.4	-4.0	-0.1	0.3	-3.8	-3.2
CCN(CC)c1ccc(N=Cc2c(O)[nH]c(=O)[nH]c2=O)cc1	8.3	26.0*	4.7	6.1	nt	-0.7
COc1ccc(CN2C(=O)NC(=O)/C(=C/c3ccc([N+](=O)[O-])s3)C2=O)cc1	-4.0	-47.9	-3.0	-7.0	-2.8	9.2
Oc1cc2c(cc1O)[C@H]1c3ccccc3CN[C@@H]1CC2	-10.9	1.0	-5.4	-8.2	22.0*	0.7
CCN1/C(=C\C=C\C2=[N+](CC)c3ccccc3C2(C)C)C(C)(C)c2ccccc21	-243.1	145.3*	-160.4	-339.0	99.8*	-372.6	RBBP9 inh conf=-49.8;PAD4 FP conf=100.6*
CCN(CC)c1ccc(N=Cc2c(O)n(Cc3ccccc3)c(=O)[nH]c2=O)cc1	2.0	-13.8	-1.8	-2.3	-2.9	2.0
NP(=O)(OCC(F)(F)F)Oc1ccc(Cl)cc1 (stereo not drawn)	27.9*	2.6	1.8	1.0	-0.7	3.5
O=C(O)c1cc[c]([Hg][Cl])cc1	-0.4	21.9*	0.1	4.4	nt	2.0
O=C(CN1CC=C(c2ccccc2)CC1)Nc1c(Cl)cccc1Cl	36.0*	3.4	-0.3	-0.8	5.9	7.8
Cc1cc(C)c2c(ccc3cccc[n+]32)c1	0.6	-2.0	1.6	-0.3	nt	0.1
CCOP(=O)(OCC)Oc1cc(C)c(N(C)C)c(C)c1	nt	nt	nt	nt	-0.2	nt
COc1ccc(-n2nc(C(=O)NCC(=O)N3CCC4(CC3)OCCO4)c3ccccc3c2=O)cc1Cl	7.5	-4.5	-3.5	-0.9	nt	-2.7
SMILES	PME-1 primary	PAD4 inh	LYPLA1 counter	LYPLA2 inh	RBBP9 inhibitor	Fam108B inh	others
O=C(CN1CC=C(c2ccccc2)CC1)Nc1cc(Cl)ccc1Cl	9.2	0.2	-2.9	-2.0	3.9	-5.4
COC(=O)C1=C(c2ccc(F)cc2F)C[C@@H]2CC[C@H]1N2C(=O)N1CCC(O)CC1	-0.7	-7.2	1.5	-2.3	nt	nt
Cc1cc(O)c2c(c1)C(=O)C13C(=C2O)C(=O)[C@H]2[C@@H](O)[C@@H]1[C@H]1[C@H](O)[C@@H]3C(=O)C3=C(O)c4c(O)cc(C)cc4C(=O)C312 (stereo partly drawn)	-4.0	-12.7	-1.2	-12.1	nt	3.1
Oc1ccc(/C=N/NP(=S)(c2ccccc2)c2ccccc2)c(O)c1O	28.2*	1.2	-8.8	-5.0	-2.7	-2.9
O=C1NC(=O)C(=Cc2ccccc2OCCOc2ccc([N+](=O)[O-])cc2)C(=O)N1	nt	nt	nt	nt	-9.7	nt
CN(C)[C@@H]1C(=O)C(C(N)=O)=C(O)[C@@]2(O)C(=O)C3=C(O)c4c(O)cccc4[C@@](C)(O)[C@H]3[C@H](O)[C@@H]12	-6.2	-4.1	-3.3	4.3	5.2	59.5*	Fam108b inh conf=67.3*!;Fam108b ABPP HTS=0.0
O=C1NC(=O)C(=Cc2ccc(Oc3ccc([N+](=O)[O-])cc3)cc2)C(=O)N1	-1.3	-9.1	5.5	38.3*	-0.5	0.6
CC(C)N(Cc1ccco1)/N=C/c1c(O)n(Cc2ccccc2)c(=O)[nH]c1=O	-4.9	-1.4	0.2	2.6	19.4*	2.3	RBBP9 inh conf=7.0
CN/C=C(/Cl)P(=O)(OC(C)C)OC(C)C	0.7	-4.0	-2.5	-1.0	nt	-0.1
Oc1ccccc1/C=N/NP(=S)(c1ccccc1)c1ccccc1	-6.2	0.0	-9.3	-11.8	-9.8	-3.0
CCOC(=O)C1CCCN(c2ccc([N+](=O)[O-])c3nonc23)C1 (stereo not drawn)	nt	nt	nt	nt	19.1*	nt	RBBP9 inh conf=30.7*
C=CCn1c(O)c(/C(C)=N/N2CCCCCC2)c(=O)[nH]c1=O	-0.5	1.1	-1.8	1.5	-6.1	-0.2
NP(=O)(Oc1ccccc1Cl)Oc1ccccc1Cl	97.7*	-1.9	2.5	2.8	-5.4	-0.4
O=C(CF)NC(Nc1cccc2cccnc12)C(Cl)(Cl)Cl (stereo not drawn)	36.3*	-0.8	-1.9	5.7	-4.4	2.7
COc1cccc(OC)c1C1=NCC(=O)Nc2c1oc1ccc(Br)cc21	45.2*	-1.6	-2.1	-5.9	-7.5	-5.8
CC(=O)NC(Cc1ccc(N(CCCl)CCCl)cc1)C(=O)NCC(=O)NCC(=O)O (stereo not drawn)	-2.3	-2.4	-1.5	1.1	2.0	-5.4
